Data as given in PMC12304097 (Scientific Reports, 2025).

Key:
NEP = conditions: cited from earlier work
[1] = target: T1, NEP (recombinant soluble extracellular domain) (Homo sapiens, UniProt P08473); test: Inhibition of NEP-mediated NP cleavage; type: biochemical; conditions: inhibitor 50 µM, NEP 9.4 nM
NEP2 = conditions: cited from earlier work
[2] = target: T2, NEP2 (recombinant soluble extracellular domain) (Homo sapiens, UniProt Q495T6); test: Inhibition of NEP2-mediated NP cleavage; type: biochemical; conditions: inhibitor 50 µM, NEP2 113 nM
T2 sequence (Q495T6 74-779): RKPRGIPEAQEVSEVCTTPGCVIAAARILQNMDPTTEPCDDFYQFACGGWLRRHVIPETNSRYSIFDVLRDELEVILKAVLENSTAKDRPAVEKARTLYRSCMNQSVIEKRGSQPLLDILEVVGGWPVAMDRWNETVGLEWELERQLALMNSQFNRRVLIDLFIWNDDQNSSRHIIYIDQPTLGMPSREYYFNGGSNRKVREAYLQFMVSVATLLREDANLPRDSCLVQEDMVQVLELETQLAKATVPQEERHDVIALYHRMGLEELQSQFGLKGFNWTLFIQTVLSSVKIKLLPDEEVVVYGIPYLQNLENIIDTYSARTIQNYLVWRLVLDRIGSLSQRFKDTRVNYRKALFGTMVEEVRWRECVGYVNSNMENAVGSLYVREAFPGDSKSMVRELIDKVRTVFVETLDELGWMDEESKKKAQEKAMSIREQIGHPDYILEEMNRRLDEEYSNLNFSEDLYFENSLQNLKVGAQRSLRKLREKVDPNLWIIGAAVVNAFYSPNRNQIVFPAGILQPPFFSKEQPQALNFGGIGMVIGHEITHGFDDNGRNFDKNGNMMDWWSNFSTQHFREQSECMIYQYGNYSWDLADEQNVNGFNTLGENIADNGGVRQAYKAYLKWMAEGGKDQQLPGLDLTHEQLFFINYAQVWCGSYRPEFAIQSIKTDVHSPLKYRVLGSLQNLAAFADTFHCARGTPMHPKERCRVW

cGMP = conditions: canine model of renin-angiotensin-aldosterone system; cited from earlier work
[3] = target: T1, NEP (recombinant soluble extracellular domain); test: In vitro NP cleavage by NEP, read by intact-ring s-IA; type: in vitro ADME
Outline: (§1)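 Ni-NTA-purified His-tagged soluble human ectodomains were used: NEP (aa 56–750, Expi293F) at 9.4 nM and NEP2 (aa 74–779, ExpiCHO-S) at 113 nM. Doses were activity-matched on a fluorogenic substrate. […] Reactions were stopped with EDTA buffer and read by Eu-chelate intact-ring ANP or BNP sandwich immunoassay, relative to enzyme-free sample.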

[4] = target: T2, NEP2 (recombinant soluble extracellular domain); test: In vitro NP cleavage by NEP2, read by intact-ring s-IA; type: in vitro ADME; conditions: sentence says the same is true for NEP2
Outline: as §1

[5] = peptide 1.45 µM, intact-ring s-IA, P < 0.005

T1 sequence (P08473 56-750): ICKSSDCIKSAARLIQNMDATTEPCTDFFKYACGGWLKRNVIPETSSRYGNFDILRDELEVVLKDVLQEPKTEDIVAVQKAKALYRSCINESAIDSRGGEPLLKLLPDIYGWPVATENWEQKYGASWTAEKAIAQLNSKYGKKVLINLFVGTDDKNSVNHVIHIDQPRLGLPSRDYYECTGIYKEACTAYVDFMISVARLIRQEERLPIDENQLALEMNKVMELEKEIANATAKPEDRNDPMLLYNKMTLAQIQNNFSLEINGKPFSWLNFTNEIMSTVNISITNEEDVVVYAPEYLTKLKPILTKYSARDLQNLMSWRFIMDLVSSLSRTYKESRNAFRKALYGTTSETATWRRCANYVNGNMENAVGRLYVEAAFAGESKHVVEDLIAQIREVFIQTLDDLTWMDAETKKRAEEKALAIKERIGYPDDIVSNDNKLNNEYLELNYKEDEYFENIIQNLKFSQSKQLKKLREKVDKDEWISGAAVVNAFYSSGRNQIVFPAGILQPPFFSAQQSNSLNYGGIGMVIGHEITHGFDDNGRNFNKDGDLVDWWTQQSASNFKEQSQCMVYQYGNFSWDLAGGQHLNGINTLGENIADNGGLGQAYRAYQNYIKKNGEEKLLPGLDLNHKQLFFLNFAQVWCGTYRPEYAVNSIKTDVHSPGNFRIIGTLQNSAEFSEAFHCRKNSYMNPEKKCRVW

CC(C)C[C@H](NP(=O)(O)O[C@@H]1O[C@@H](C)[C@H](O)[C@@H](O)[C@H]1O)C(=O)N[C@@H](Cc1c[nH]c2ccccc12)C(=O)O [phosphoramidon]
Inhibition of NEP (NEP): sensitive
Effect of inhibitor on neo5-epitope formation during BNP proteolysis by NEP ([1]; BNP 1.45 µM, neo5 s-IA): inhibited
Effect of inhibitor on ANP and BNP proteolysis by NEP [1, 5]: inhibited
Inhibition of NEP2 (NEP2): sensitive
Effect of inhibitor on neo5-epitope formation during BNP proteolysis by NEP2 ([2]; BNP 1.45 µM, neo5 s-IA): inhibited
Effect of inhibitor on ANP and BNP proteolysis by NEP2 [2, 5]: inhibited

C[C@H](C[C@@H](Cc1ccc(-c2ccccc2)cc1)NC(=O)CCC(=O)O)C(=O)O [sacubitrilat]
Circulating cGMP levels (cGMP): increased

O=C(O)CNC(=O)C(CS)Cc1ccccc1 (centres unmarked) [thiorphan]
Affinity towards NEP2, fold lower than towards NEP (NEP2): 30 times
Inhibition of NEP2 (NEP2): less potently

ANP: Synthetic ANP, 28 aa, aar 124–151 of UniProt P01160, Bachem
Susceptibility to proteolysis by NEP relative to BNP [3]: more susceptible to proteolysis
Susceptibility to proteolysis by NEP2 relative to BNP [4]: more susceptible to proteolysis
